Screens: PubChem, The Scripps Research Institute Molecular Screening Center
TCR CD3 inh – human TCR-CD3 binding inhibition | AID 651800 | inhibition, % at 9.4 µM | TAMRA-labeled TCR probe fluorescence, biochemical | actives 0.37% (n = 360,000); in the data active = inhibition above about 19%;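 note: recombinant mutant TCR 2C K166C tagged with TAMRA read by polarization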
SIAE inh – human SIAE inhibition, primary screen; actives 0.69% (n = 370,000); inhibition, % at 9.66 µM; AID 1053197; SIAE FP-Rh probe binding, fluorescence polarization; Q9HAT2;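 active = inhibition above a cutoff: mean of compounds within the control limits plus 3 SD of those, cut at about 17% in these data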
HTRA1 inhibitor – inhibitors of human serine peptidase HTRA1. inhibition, % at 5.96 µM. recombinant HTRA1, FP-rhodamine activity-based probe, fluorescence polarization. actives 0.5% (n = 340,000); in the data active = inhibition above about 36%
mABHD4 FP – inhibits mouse alpha/beta hydrolase domain 4; actives 0.54% (n = 370,000); inhibition, % at 8.92 µM; purified mABHD4, FP-Rh probe fluorescence polarization; Q8VD66;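 active = inhibition exceeding the mean over every tested compound plus 3 SD, cut at about 30% in these data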
Target sequence (Q8VD66 whole entry, looked up, the tested form may be a part): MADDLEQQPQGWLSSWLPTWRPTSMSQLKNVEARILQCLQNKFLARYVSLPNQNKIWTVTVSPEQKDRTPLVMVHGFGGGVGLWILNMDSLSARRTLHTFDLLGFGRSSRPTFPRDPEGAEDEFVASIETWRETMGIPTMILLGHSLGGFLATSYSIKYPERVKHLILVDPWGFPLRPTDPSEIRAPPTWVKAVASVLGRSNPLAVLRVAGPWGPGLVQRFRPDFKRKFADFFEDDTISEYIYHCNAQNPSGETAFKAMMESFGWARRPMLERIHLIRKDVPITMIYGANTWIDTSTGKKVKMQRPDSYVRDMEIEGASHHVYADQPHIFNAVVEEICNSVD
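Test system: mABHD4 protein | Buffer or medium: HEPES pH 7.0 buffer, 150 mM NaCl, 0.01% Pluronic F-127 | Probe or stimulus: FP-Rh fluorescent activity-based probe, added after compound pre-incubation | Timing: Pre-incubation 45 min, probe exposure 60 min, at 25 °C | Technique: Fluorescence polarization, excitation 525 nm, emission 598 nm, BODIPY TMR filters | Repeats: Single well per compound (singlicate)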
Fam108B inh – blocks mouse Fam108B hydrolase in RBBP9 counter-screen; recombinant Fam108B, FP-Rh probe fluorescence polarization; inhibition, % at 9.51 µM; actives 0.33% (n = 300,000);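 active = inhibition above the screen mean inhibition plus 3 SD, computed separately per campaign, cut at about 18% in these data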;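 note: inhibitors lower polarization as less probe binds the enzyme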
PME-1 inh – blocks human protein phosphatase methylesterase 1. Q9Y570. recombinant PME-1, FP-Rh probe fluorescence polarization. inhibition, % at 5.9 µM. actives 0.53% (n = 320,000);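 active = inhibition above the campaign mean of all compounds plus 3 SD, cut at about 26% in these data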;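 note: competitive labeling of PME-1 active site by serine hydrolase directed probe; inhibitors block probe labeling so polarization falls and inhibition rises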
SIAE confirm – confirmation of human SIAE inhibitors. shares compounds with SIAE inh. SIAE FP-Rh activity-based probe, fluorescence polarization. inhibition, % at 9.66 µM. actives 13% (n = 2,300);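 active = mean inhibition of the replicates above the hit cutoff set in the primary screen, cut at about 17% in these data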;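 note: inhibitors lower polarization as more probe stays unbound to SIAE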
Hits are given with their value; – = inactive; · = no result given. Compounds with a hit are over-represented: about 1.8% of the library has one in this group of screens.

SMILES | TCR CD3 inh | SIAE inh | HTRA1 inhibitor | mABHD4 FP | Fam108B inh | PME-1 inh | SIAE confirm
O=C1C(Nc2ccccc2)=C(N2CCCCC2)C(=O)c2ccccc21 | – | – | – | – | – | – | ·
COc1ccc(NC(=O)c2ccc(-c3ccc([N+](=O)[O-])cc3)o2)cc1OC | – | 19 | – | – | – | – | –
COc1ccc(C(=O)N/C(=C\c2ccccc2)C(=O)N2CCOCC2)cc1 | – | – | – | – | – | – | ·
COc1ccc(C)cc1NCc1cc(=O)oc2cc(-c3ccccc3)c(O)cc12 | – | – | – | – | – | – | ·
CC(=O)NC(c1ccco1)c1cc(Cl)c2ccccc2c1O (configuration not stated) | – | – | – | – | · | – | ·
CCOc1ccc(-n2cc(C(=O)NCCOC)c3cc(OC)c(OC)cc3c2=O)cc1 | – | 22 | – | – | – | – | –
CN(CC(=O)Nc1cccc(F)c1)C(=O)CCSc1ccc(F)cc1 | – | – | – | – | – | – | ·
Cc1cc(N2CC(C(=O)NCc3cccs3)CC2=O)ccc1C(C)C (configuration not stated) | – | 18 | – | – | – | – | –
Nc1c(C(=O)N2CCCCC2)sc2nc3c(cc12)CCCC3 | – | – | – | – | – | – | ·
CCCCN(C(=O)C(C)N1C(=O)c2ccccc2C1=O)c1c(N)n(CCCC)c(=O)[nH]c1=O (configuration not stated) | – | 19 | – | – | · | – | –
Nc1ccc(N2CCOCC2)c(S(=O)(=O)Nc2ccccc2Cl)c1 | – | 39 | – | – | · | · | –
COc1ccc(N=Nc2c(N)n[nH]c2N)cc1 | – | 22 | – | – | – | – | –
Cc1nc(N2CCN(C(=O)c3ccco3)CC2)[nH]c(=O)c1C | – | – | – | – | – | – | ·
O=C(NC1CCCCN(Cc2cccc(F)c2)C1=O)c1cccc(C(F)(F)F)c1 (configuration not stated) | · | – | · | – | · | · | ·
NC(=O)c1ncn([C@@H]2O[C@H](C(=O)N[C@H](Cc3ccccc3)C(=O)N3CCN(CC(=O)Nc4ccccn4)CC3)[C@@H](O)[C@H]2O)n1 | – | 44 | · | – | · | · | 39
Cc1ccc(-c2cc(C(=O)NN=Cc3c(O)ccc4ccccc34)[nH]n2)cc1C | · | – | · | – | · | · | ·
Cc1ccc(C)c(Cn2cnc3c(cnn3C(C)(C)C)c2=O)c1 | – | 22 | – | – | – | – | –
CCNC(=S)NNC(=O)c1cc(-c2cccc(OC)c2)nc2ccccc12 | – | 22 | – | – | – | – | –
Cc1cc(S(=O)(=O)c2ccc(Cl)cc2)nc(S(=O)(=O)c2ccc(Cl)cc2)c1C#N | – | – | – | – | · | · | ·
Cc1ccc(S(=O)(=O)/N=C(/c2ccccc2)N(C)C)c(C)c1 | – | – | – | – | – | – | ·
N#Cc1cccc(-n2cc(COC(=O)NCCc3ccccc3)nn2)c1 | · | – | · | – | · | · | ·
O=C(CCNC(=O)c1ccccc1)NNC(=O)c1ccccc1Br | – | – | – | – | · | · | ·
CC(Sc1nc(N)cc(N)n1)C(=O)Nc1ccc(N2CCOCC2)cc1 (configuration not stated) | – | – | – | – | · | – | ·
c1coc(C2=Nc3cccc4cccc(c34)N2)c1 | – | 23 | – | – | – | – | –
O=S(=O)(NC1CCCc2ccccc21)c1cnc[nH]1 (configuration not stated) | – | 26 | – | – | – | – | –
SMILES | TCR CD3 inh | SIAE inh | HTRA1 inhibitor | mABHD4 FP | Fam108B inh | PME-1 inh | SIAE confirm
O=C(N/N=C/c1ccoc1)c1cc(Br)ccc1O | – | 18.6 | – | – | – | – | –
O=C1C=C(c2ccccc2)C[C@@H](c2ccc(Cl)cc2)C1 | – | 26 | – | – | · | – | –
CCC(CCC(=O)Nc1cccc([N+](=O)[O-])c1)C(=O)O (configuration not stated) | – | 23 | – | – | – | – | –
NS(=O)(=O)c1cccc(NC(=O)CC2(CC(=O)O)CCCC2)c1 | – | 36 | – | – | – | – | –
CC1(C)CC(=O)C2=C(C1)NC1=C(C(=O)c3ccccc31)C2c1ccc(Cl)cc1 (configuration not stated) | – | 30 | – | – | – | – | –
CC(C)N1CCC(C)(C(=O)Nc2ccc(-n3cccc3)cc2)C1 (configuration not stated) | – | 17.3 | · | – | · | · | –
COc1ccc(NC(=O)NNC(=O)COc2ccc3ccccc3c2)cc1 | – | 18 | – | – | – | – | –
CC(C)N1CCC1(C)C(=O)Nc1ccc(-n2cccc2)cc1 (configuration not stated) | – | – | · | – | · | · | ·
COc1ccc(O)c(/C=N/NC(=S)NCCc2ccccc2)c1 | – | 18 | – | – | – | – | –
CCCn1ncc([C@@H]2C[C@H]3CN(Cc4cccc(Cl)c4)C(=O)[C@]34CCCN24)c1C | – | 18.2 | – | – | – | – | –
CN(CCCCCCCCC(=O)/C=N/O)Cc1ccccc1 | – | 22.0 | – | – | – | – | –
COc1cc(/C=N/NC(=O)c2ccc(COc3cc(C)ccc3C(C)C)cc2)cc(OC)c1O | – | 22 | – | – | – | – | –
CCc1nnc(NC(=O)CCn2cnc3ccccc3c2=O)s1 | – | 22 | · | – | – | – | –
COc1cccc(CNCc2ccccc2OC)c1 | – | – | – | – | – | – | ·
Cc1ccc(Nc2nc(C)cc(C)c2C(N)=O)c(C)c1 | – | – | – | – | – | – | ·
COc1ccc(/C=C2\SC(=S)N(C(Cc3ccccc3)C(=O)O)C2=O)cc1 (configuration not stated) | – | – | – | – | · | · | ·
COc1ccc(NC(=O)c2ccccc2[N+](=O)[O-])cc1 | – | – | – | – | – | – | ·
COC(=O)CCC(=O)N1C2=NC3=C(C(=O)N(Cc4ccc5c(c4)OCO5)C3=O)C3N(C)c4ccccc4[C@]23C[C@H]1CO (some centres not stated) | · | – | · | – | · | · | ·
O=C(N/N=C1/CC2CCC1C2)c1cc2ccccc2cc1O (configuration not stated) | – | 19 | – | – | – | – | –
COc1ccc(C(=O)N2CCC(C)(C(=O)NS(=O)(=O)C3CC3)C2)c(OC)c1 (configuration not stated) | – | – | · | – | · | · | ·
CCCCN1C[C@@H](COCc2ccccc2)Oc2cc(F)ccc2S1(=O)=O | · | – | · | – | · | · | ·
